Source: ChEMBL document CHEMBL1134642, “Dicationic bis(9-methylphenazine-1-carboxamides): relationships between biological activity and linker chain structure for a series of potent topoisomerase targeted anticancer drugs” (J Med Chem, 2001)

Legend:
[1] = Ratio of IC50 values obtained from Jurkat lines, (JLd /JLc); assay type: functional, Homo sapiens
In short: (§1)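 Murine P388 leukemia, Lewis lung carcinoma (LL), and human Jurkat leukemia (JLC) cells, plus amsacrine- and doxorubicin-resistant Jurkat derivatives (JLA, JLD), were grown with drug. Seeding per well was 4.5×10^3 (P388), 10^3 (LL) and 3.75×10^3 (Jurkat). Exposure was 3 days (P388) or 4 days (others). Growth was read by [3H]TdR uptake (P388) or sulforhodamine assay. IC50 is the drug concentration (nM) halving cell number versus controls. Ratios are JLA/JLC and JLD/JLC IC50. Independent assays were run in duplicate.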

[2] = tested on: Lewis lung carcinoma cell line; test: Inhibitory concentration required to reduce cell number to 50% of control cultures in LL(Lewis lung carcinoma cell line); assay type: functional, cell-based; conditions: Mus musculus; in short: as §1
[3] = Inhibitory concentration required to reduce cell number to 50% of control cultures in JLc(Jurkat human leukemia); assay type: functional; in short: as §1
[4] = Ratio of IC50 values obtained from Jurkat lines, (JLa /JLc); assay type: functional, Homo sapiens; in short: as §1
P388 = test: Inhibitory concentration required to reduce cell number to 50% of control cultures in P388 (murine leukemia cell line); assay type: functional, cell-based; conditions: Mus musculus; in short: as §1
MCF7 = test: Inhibitory concentration required to reduce cell growth to 50% of control cultures in the MCF-7 human cell line; assay type: functional
[5] = (§2) Average GI50 value for the drug over the whole cell line panel; assay type: functional
SK-OV-3 = test: Inhibitory concentration required to reduce cell growth to 50% of control cultures in the SKOV3 human cell line; assay type: functional
[6] = Inhibitory concentration required to reduce cell growth to 50% of control cultures in the NCI-ADR human cell line; assay type: functional; conditions: NCI/ADR-RES
HT-29 [7] = test: Inhibitory concentration required to reduce cell growth to 50% of control cultures in the HT-29 human cell line; assay type: functional
CAKI-1 = test: Inhibitory concentration required to reduce cell growth to 50% of control cultures in the CAK1 human cell line; assay type: functional
HCT-116 = test: Inhibitory concentration required to reduce cell growth to 50% of control cultures in the HTC116 human cell line; assay type: functional
Whole cell line panel = test: as §2; assay type: functional
[8] = Concentration of the drug to reduce cell number to 50% of controls in AuxB1 cell line; assay type: functional, cell-based
HT-29 [9] = test: Inhibitory concentration of the drug resulting in inhibition of cell growth to 50% of controls in HT-29 (human colon); assay type: functional, cell-based
D3F = test: Concentration of the drug to reduce cell number to 50% of controls in D3F cell line; assay type: functional, cell-based
MOLT-4 = test: Inhibitory concentration of the drug resulting in inhibition of cell growth to 50% of controls in MOLT-4 (human leukemia); assay type: functional, cell-based
[10] = tested on: Lewis lung carcinoma cell line; test: Inhibitory concentration required to reduce cell number to 50% of control cultures in LL (Lewis lung carcinoma cell line); assay type: functional, cell-based; conditions: Mus musculus; in short: as §1
[11] = Ratio of IC50 values obtained from D3F-C10 and D3F cell lines; assay type: functional
[12] = Ratio of IC50 values obtained from CHrC5 and AuxB1 cell lines; assay type: functional
U-937 = test: Inhibitory concentration of the drug resulting in inhibition of cell growth to 50% of controls in U937 (human leukemia); assay type: functional, cell-based
Mus musculus [13] = test: In vivo activity in colon 38 model for tumor growth delay after i.p. administration of 20 mg/kg in C57/B1 mice; assay type: functional; conditions: route intraperitoneal
In short: (§3)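 Treatment started at about 4 mm diameter, with 5 mice per group. Hydrochloride salts in distilled water were given intraperitoneally at 0.01 mL/g, q4d × 3. Calliper measurements were taken three times weekly; volume = 0.52·a²·b. Growth delay is the time for mean tumour volume to reach 4-fold pretreatment volume.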

Mus musculus [14] = test: In vivo activity in colon 38 model for tumor growth delay after i.p. administration of 13.3 mg/kg in C57/B1 mice; assay type: functional; conditions: route intraperitoneal; in short: as §3
Mus musculus [15] = test: In vivo activity in colon 38 model for tumor growth delay after i.p. administration of 8.9 mg/kg in C57/B1 mice; assay type: functional; conditions: route intraperitoneal; in short: as §3
Mus musculus [16] = test: In vivo activity in HT-29 model for tumor growth delay after i.p. administration of 13.3 mg/kg in nude mice; conditions: route intraperitoneal
Mus musculus [17] = test: In vivo activity in colon 38 model for tumor growth delay after i.p. administration of 30 mg/kg in C57/B1 mice; assay type: functional; conditions: route intraperitoneal; in short: as §3
Mus musculus [18] = test: In vivo activity in HT-29 model for tumor growth delay after i.p. administration of 20 mg/kg in nude mice; conditions: route intraperitoneal

Compound | IC50 [2] [nM] | IC50 [3] [nM] | IC50 (P388) [nM] | Ratio [1] | Ratio [4] | other results
Cc1cccc2nc3cccc(C(=O)NCCCNCCCCNCCCNC(=O)c4cccc5nc6cccc(C)c6nc45)c3nc12 | 112 | 8.7 | 880 | 1.2 | 0.2 | GI50 (MCF7): 74 nM; GI50 [5]: 2000 nM; GI50 (SK-OV-3): 13600 nM; GI50 [6]: 906 nM; GI50 (HT-29 [7]): 366 nM; GI50 (CAKI-1): 8280 nM; GI50 (HCT-116): 335 nM
Cc1cccc2nc3cccc(C(=O)NCCN(C)C)c3nc12 | 39 | 207 | 18 | 1.1 | 1.1 | –
Cc1cccc2nc3cccc(C(=O)NCCCCNCCCCNCCCCNC(=O)c4cccc5nc6cccc(C)c6nc45)c3nc12 | 290 | 67 | 890 | 0.9 | 0.3 | –
Cc1cccc2cc3cccc(C(=O)NCCN(C)C)c3nc12 | 5.6 | 46 | – | 4.8 | 4.6 | –
CCCN(CCNC(=O)c1cccc2nc3cccc(C)c3nc12)CCN(CCC)CCNC(=O)c1cccc2nc3cccc(C)c3nc12 | 120 | 46 | 250 | 0.8 | 0.5 | –
Cc1cccc2nc3cccc(C(=O)NCCCN(C)CCCNC(=O)c4cccc5nc6cccc(C)c6nc45)c3nc12 | – | 5.6 | – | 0.6 | 0.6 | GI50 (MCF7): < 10 nM; GI50 (Whole cell line panel): 20 nM; IC50 [8]: 0.57 nM; GI50 (SK-OV-3): 220 nM; GI50 [6]: 19 nM; IC50 (HT-29 [9]): 1.5 nM; IC50 (D3F): 2.9 nM; IC50 (MOLT-4): 0.35 nM; IC50 [10]: 3.3 nM; GI50 (HT-29 [7]): < 10 nM; Ratio [11]: 0.57; GI50 (CAKI-1): < 10 nM; Ratio [12]: 31.3; GI50 (HCT-116): < 10 nM; IC50 (U-937): 6.9 nM
CCN(CCNC(=O)c1cccc2nc3cccc(C)c3nc12)CCN(CC)CCNC(=O)c1cccc2nc3cccc(C)c3nc12 | 48 | 16 | 170 | 0.7 | 0.6 | –
Cc1cccc2nc3cccc(C(=O)NCCN(C)CCN(C)CCNC(=O)c4cccc5nc6cccc(C)c6nc45)c3nc12 | 20 | 5.3 | 33 | 0.6 | 0.4 | –
Cc1cccc2nc3cccc(C(=O)NCCN4CCN(CCNC(=O)c5cccc6nc7cccc(C)c7nc56)CC4)c3nc12 | 12 | 11 | 2240 | 0.9 | 0.6 | –

These reach a lower IC50 [3]. Values come first.

IC50 [2] [nM] | IC50 [3] [nM] | IC50 (P388) [nM] | Compound | Ratio [1] | Ratio [4] | other results
31 | 1.3 | 430 | Cc1cccc2nc3cccc(C(=O)NCCCNCCCNCCCNC(=O)c4cccc5nc6cccc(C)c6nc45)c3nc12 | 1 | 0.5 | –
0.3 | 0.08 | 1.6 | Cc1cccc2nc3cccc(C(=O)NCCN(C)CCCN(C)CCNC(=O)c4cccc5nc6cccc(C)c6nc45)c3nc12 | 0.8 | 0.4 | GI50 (MCF7): < 10 nM; GI50 [5]: 0.29 nM; GI50 (SK-OV-3): < 0.1 nM; GI50 [6]: < 0.1 nM; GI50 (HT-29 [7]): < 10 nM; GI50 (CAKI-1): < 0.1 nM; GI50 (HCT-116): < 0.1 nM
1.2 | 0.24 | 7.4 | Cc1cccc2nc3cccc(C(=O)NCCNCCCNCCNC(=O)c4cccc5nc6cccc(C)c6nc45)c3nc12 | 0.6 | 0.7 | –
0.46 | 1.3 | 48 | Cc1cccc2nc3cccc(C(=O)NCCCN4CCN(CCCNC(=O)c5cccc6nc7cccc(C)c7nc56)CC4)c3nc12 | 0.7 | 0.8 | –
2.8 | 0.18 | 21 | Cc1cccc2nc3cccc(C(=O)NCCNCCNCCNC(=O)c4cccc5nc6cccc(C)c6nc45)c3nc12 | 0.9 | 0.5 | Growth delay (Mus musculus [13]): 7 days; GI50 (MCF7): < 10 nM; GI50 [5]: 13 nM; IC50 [8]: 3.7 nM; GI50 (SK-OV-3): < 10 nM; GI50 [6]: 15 nM; IC50 (HT-29 [9]): 0.08 nM; IC50 (D3F): 4.4 nM; IC50 (MOLT-4): 0.0062 nM; Growth delay (Mus musculus [14]): 4 days; GI50 (HT-29 [7]): < 10 nM; Growth delay (Mus musculus [15]): 2.8 days; Ratio [11]: 0.91; GI50 (CAKI-1): < 10 nM; Ratio [12]: 47.1; GI50 (HCT-116): < 10 nM; Growth delay (Mus musculus [16]): 2.4 days; IC50 (U-937): 0.047 nM
0.34 | 1.1 | 96 | Cc1cccc2nc3cccc(C(=O)NCCCCN4CCN(CCCCNC(=O)c5cccc6nc7cccc(C)c7nc56)CC4)c3nc12 | 0.5 | 0.5 | –
35 | 1.7 | 740 | Cc1cccc2nc3cccc(C(=O)NCCCNCCNCCCNC(=O)c4cccc5nc6cccc(C)c6nc45)c3nc12 | 1.3 | 0.4 | GI50 (MCF7): 24 nM; GI50 [5]: 524 nM; GI50 (SK-OV-3): 8890 nM; GI50 [6]: 8030 nM; GI50 (HT-29 [7]): 27 nM; GI50 (CAKI-1): 1000 nM; GI50 (HCT-116): 21 nM
10 | 0.6 | 37 | Cc1ccc(Cl)c2nc3cccc(C(=O)NCCNCCNCCNC(=O)c4cccc5nc6c(Cl)ccc(C)c6nc45)c3nc12 | 0.8 | 0.4 | –
3.9 | 0.6 | 8.3 | Cc1ccc(C)c2nc3c(C(=O)NCCNCCNCCNC(=O)c4cccc5nc6c(C)ccc(C)c6nc45)cccc3nc12 | 0.6 | 0.5 | Growth delay (Mus musculus [13]): 4.4 days; IC50 [8]: 4.5 nM; IC50 (HT-29 [9]): 0.15 nM; IC50 (D3F): 6.5 nM; IC50 (MOLT-4): 0.067 nM; Growth delay (Mus musculus [17]): 7.5 days; Growth delay (Mus musculus [14]): 2.4 days; Growth delay (Mus musculus [15]): 2.8 days; Ratio [11]: 0.77; Ratio [12]: 30.3; Growth delay (Mus musculus [18]): 7.8 days; IC50 (U-937): 0.52 nM
11 | 0.7 | 1.5 | O=C1c2cccc3cccc(c23)C(=O)N1CCNCCCNCCN1C(=O)c2cccc3cccc(c23)C1=O [ELINAFIDE] | 0.6 | 0.3 | IC50 (HT-29 [9]): 0.15 nM; IC50 (MOLT-4): 0.037 nM; IC50 (U-937): 0.34 nM
